In the library only some 1.4% were active in any assay of this set; here they are far more common.
STAT3 inh: reduces IL-6 driven STAT3 reporter signal; U3A cells, IL-6 STAT3-luciferase reporter, luminescence; host cell line lacks STAT1; inhibition, % at 5.5 µM; hit rate 0.89% among 190,000;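 active means inhibition above the mean inhibition across all screened compounds plus 3 SD, cut at about 44% in these data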;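 further: 0% = DMSO only wells and 100% = 100 µM nifuroxazide control wells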
Platelet DG rel: platelet dense granule release activity. AID 1663. hit rate 0.22% among 300,000. inhibition, %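 (compounds screened at 7.5 µM in platelet-rich plasma)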. human platelet-rich plasma, SFLLRN dense granule ATP release, luminescence;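 active means mean replicate score, as percent of positive control, at or above 50; inconclusive means mean below 50 but at least one replicate at or above 50; inactive means mean and every replicate below 50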
STAT3 act-1: increases IL-6 driven STAT3 reporter signal; U3A cells, IL-6 STAT3-luciferase reporter, luminescence; 100% = signal with IL-6 EC80 alone; activation (% of control), % at 5.6 µM; hit rate 0.91% among 190,000; AID 871;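 active means activation above the screen-wide mean of compound activation plus 3 SD, cut at about 130% in these data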;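 further: 0% = background luminescence of wells with medium and substrate only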
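Material: human U3A cells carrying STAT3-luciferase construct. Measured by: reporter luminescence signal. Timing: compound 1 h, then IL-6 6 h at 37 °C.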
PERK inhibitor: inhibitors of human PERK kinase; CHO PERK-DD fusion, SEAP luminescence translation reporter; hit rate 0.17% among 220,000; inhibition, % at 5.6 µM;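 active means inhibition above the mean inhibition of all tested compounds plus 3 SD, set separately per screening campaign, cut at about 2.9% in these data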;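 further: PERK kinase domain activated by AP20187 dimerizer at 100 nM; 0% = DMSO with dimerizer and 100% = rapamycin at 8.4 µM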
Target sequence (Q9NZJ5 whole entry, looked up, the tested form may be a part): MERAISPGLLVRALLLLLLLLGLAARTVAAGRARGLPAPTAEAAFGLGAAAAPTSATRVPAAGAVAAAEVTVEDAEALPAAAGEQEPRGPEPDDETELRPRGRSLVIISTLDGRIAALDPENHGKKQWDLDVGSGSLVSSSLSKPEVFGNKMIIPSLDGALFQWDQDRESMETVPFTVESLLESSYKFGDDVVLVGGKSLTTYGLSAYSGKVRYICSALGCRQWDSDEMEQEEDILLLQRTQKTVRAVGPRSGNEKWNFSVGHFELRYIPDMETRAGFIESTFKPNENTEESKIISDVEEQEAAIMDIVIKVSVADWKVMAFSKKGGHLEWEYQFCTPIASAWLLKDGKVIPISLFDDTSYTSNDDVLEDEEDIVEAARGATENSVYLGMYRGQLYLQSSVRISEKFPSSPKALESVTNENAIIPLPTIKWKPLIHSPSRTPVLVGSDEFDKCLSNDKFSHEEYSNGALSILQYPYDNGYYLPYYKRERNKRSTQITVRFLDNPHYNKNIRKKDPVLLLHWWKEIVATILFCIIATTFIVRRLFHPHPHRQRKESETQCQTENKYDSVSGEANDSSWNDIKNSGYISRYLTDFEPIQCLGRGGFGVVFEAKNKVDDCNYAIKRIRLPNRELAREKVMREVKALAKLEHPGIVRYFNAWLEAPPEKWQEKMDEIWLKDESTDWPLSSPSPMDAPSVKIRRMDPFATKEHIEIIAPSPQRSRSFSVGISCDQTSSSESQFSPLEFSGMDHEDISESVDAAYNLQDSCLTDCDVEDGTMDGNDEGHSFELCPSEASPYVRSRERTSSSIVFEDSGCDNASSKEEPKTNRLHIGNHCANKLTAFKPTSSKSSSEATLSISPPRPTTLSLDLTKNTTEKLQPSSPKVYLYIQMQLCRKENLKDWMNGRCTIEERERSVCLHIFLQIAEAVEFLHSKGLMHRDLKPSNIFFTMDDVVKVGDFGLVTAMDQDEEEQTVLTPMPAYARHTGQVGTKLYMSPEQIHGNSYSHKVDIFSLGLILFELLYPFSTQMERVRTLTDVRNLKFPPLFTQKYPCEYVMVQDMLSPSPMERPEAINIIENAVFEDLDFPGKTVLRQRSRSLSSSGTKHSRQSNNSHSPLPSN
STAT1 blocker: reduces IFN-gamma driven STAT1 reporter signal. NIH 3T3 STAT1-luciferase reporter, luminescence. inhibition, % at 5.5 µM. hit rate 0.35% among 200,000;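 active means inhibition above a set limit, the mean inhibition across all tested compounds plus 3 SD, cut at about 34% in these data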;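 further: 0% = IFN-gamma with DMSO and 100% = IFN-gamma with 300 µM nifuroxazide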
STAT3 act-2: confirmation of STAT3 signaling activators; AID 1267; U3A STAT3-luciferase reporter, IL-6 potentiation, luminescence; U3A cells lack STAT1; 100 means same as IL-6 alone; hit rate 64% among 1,200; shares compounds with STAT3 act-1; potentiation (% of control), % at 5.7 µM;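 active means percent activation of the STAT3 luciferase reporter above a set limit taken from the earlier primary screen, cut at about 130% in these data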;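 further: 0% = background signal of medium plus substrate and 100% = median of IL-6 with DMSO wells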
NFkB act STAT3ct: NF-kappaB activation in STAT3 activator counter-screen; shares compounds with STAT3 act-1; activation (% of control), % at 5.7 µM; hit rate 11% among 1,200; AID 1309; human cells, NF-kappaB reporter activation; in the data active means activation above about 120%;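 further: reporter induced by TNF-alpha stimulation; 100% = median of stimulated DMSO wells and 0% = no signal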
STAT1 act STAT3c: STAT1 activation in STAT3 activator counter-screen | shares compounds with STAT3 act-1 | hit rate 13% among 1,200 | AID 1318 | activation (% of control), % at 5.7 µM | NIH 3T3 STAT1-luciferase reporter, IFN-gamma, luminescence;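 active means activation above the solvent-only control well mean plus 3 SD, set per screening run, cut at about 120% in these data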;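 further: 100% = IFN-gamma with DMSO median signal so 100% means no change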
Numbers without * were called inactive.

How did CCC(C(=O)Nc1ccccc1OC)n1c(C(=O)OC)cc2ccsc21 (stereo not drawn) do in these assays?
STAT3 inh: -45; Platelet DG rel: -25; STAT3 act-1: 142*; PERK inhibitor: -2; STAT1 blocker: 14; STAT3 act-2: 148*; NFkB act STAT3ct: 104; STAT1 act STAT3c: 87

How did S=C1NC2(CCCC2)Nc2ccccc21 do in these assays?
STAT3 inh: -48; Platelet DG rel: -51; STAT3 act-1: 143*; PERK inhibitor: 0; STAT1 blocker: 10; STAT3 act-2: 144*; NFkB act STAT3ct: 100; STAT1 act STAT3c: 93

How did O=C(Nc1ccc(S(=O)(=O)N2CCCCC2)cc1)c1ccncc1 do in these assays?
STAT3 inh: 25; Platelet DG rel: 1; STAT3 act-1: 80; PERK inhibitor: 0; STAT1 blocker: 11

How did COc1ccc(C)cc1N(C(=O)COc1ccccc1)c1nc2ccccc2s1 do in these assays?
STAT3 inh: -43; Platelet DG rel: 0; STAT3 act-1: 137*; PERK inhibitor: 1; STAT1 blocker: 10; STAT3 act-2: 145*; NFkB act STAT3ct: 101; STAT1 act STAT3c: 101

Results for O=C(OCc1nc2ccccc2s1)C1CCN(C2=NS(=O)(=O)c3ccccc32)CC1 ?
STAT3 inh: -44; Platelet DG rel: -1; STAT3 act-1: 147*; PERK inhibitor: 1; STAT1 blocker: -14; STAT3 act-2: 142*; NFkB act STAT3ct: 121*; STAT1 act STAT3c: 134*

What do the screens show for `CC(=O)Nc1cccc(Oc2ncnc3scc(-c4ccc(C(C)C)cc4)c23)c1`?
STAT3 inh: 2; Platelet DG rel: 3; STAT3 act-1: 97; PERK inhibitor: -1; STAT1 blocker: 10

Results for COc1cc2c(cc1OC)-c1cc(OCc3ccccc3Cl)nc(=O)n1CC2 ?
STAT3 inh: -14; Platelet DG rel: 1; STAT3 act-1: 118; PERK inhibitor: -2; STAT1 blocker: -4

What do the screens show for `COCCOc1cc(-n2cccc2)c(Cl)cc1Cl`?
STAT3 inh: 5; Platelet DG rel: -3; STAT3 act-1: 96; PERK inhibitor: 1; STAT1 blocker: -5

What do the screens show for `CCC1=NN=C(c2ccc(F)cc2)C(c2c[nH]c3ccccc23)N1O` (stereo not drawn)?
STAT3 inh: -71; Platelet DG rel: 4; STAT3 act-1: 163*; PERK inhibitor: 1; STAT1 blocker: -1; STAT3 act-2: 159*; NFkB act STAT3ct: 104; STAT1 act STAT3c: 112

What do the screens show for `CCN(CC)S(=O)(=O)c1ccc(NC(=O)CNC2CCCCC2)cc1`?
Platelet DG rel: 2

Results for Cc1ccc2nc(-c3ccc(O)c(O)c3)cn2c1 ?
Platelet DG rel: 10

Results for CCn1cc(C(=O)N2CCc3ccccc32)c(=O)c2cc(S(=O)(=O)N3CCOCC3)ccc21 ?
STAT3 inh: -42; Platelet DG rel: 1; STAT3 act-1: 146*; PERK inhibitor: 0; STAT1 blocker: -7; STAT3 act-2: 128; NFkB act STAT3ct: 105; STAT1 act STAT3c: 99

How did CC(=O)N1CCN(c2ncnc3sc(-c4ccccc4)cc23)CC1 do in these assays?
STAT3 inh: -19; Platelet DG rel: -8; STAT3 act-1: 117; PERK inhibitor: 0; STAT1 blocker: 4

How did COc1ccc(-c2noc(CNC(=O)c3ccc4c(c3)OCO4)n2)cc1OC do in these assays?
Platelet DG rel: 8

How did O=C(Cn1cnc([N+](=O)[O-])n1)NC1CC1 do in these assays?
STAT3 inh: 13; Platelet DG rel: 1; STAT3 act-1: 99; PERK inhibitor: 1; STAT1 blocker: -4

Results for O=C(CSc1nc2ccccc2[nH]1)N=Nc1c(O)[nH]c2ccccc12 ?
STAT3 inh: -51; Platelet DG rel: -5; STAT3 act-1: 145*; PERK inhibitor: 0; STAT1 blocker: -2; STAT3 act-2: 142*; NFkB act STAT3ct: 108; STAT1 act STAT3c: 105

What do the screens show for `Clc1ccc(-c2cn3cc(Cl)ccc3n2)cc1`?
Platelet DG rel: 10

How did N/C(=N\OC(=O)c1cccc(Br)c1)c1ccccc1 do in these assays?
STAT3 inh: -72; Platelet DG rel: -2; STAT3 act-1: 158*; PERK inhibitor: 0; STAT1 blocker: -30; STAT3 act-2: 152*; NFkB act STAT3ct: 131*; STAT1 act STAT3c: 151*

What do the screens show for `Cc1cccc(C2c3[nH]c4ccccc4c3CCN2C(=O)c2nn(C)c(=O)c3ccccc23)n1` (stereo not drawn)?
STAT3 inh: -38; Platelet DG rel: 1; STAT3 act-1: 137*; PERK inhibitor: 1; STAT1 blocker: 1; STAT3 act-2: 132; NFkB act STAT3ct: 106; STAT1 act STAT3c: 94

How did COc1ccc(-n2cnc3scc(-c4ccccc4)c3c2=O)cc1 do in these assays?
STAT3 inh: -1; Platelet DG rel: 0; STAT3 act-1: 101; PERK inhibitor: 0; STAT1 blocker: 3

How did COc1ccc(C)cc1NC(=O)Nc1ccc(Br)cn1 do in these assays?
STAT3 inh: -51; Platelet DG rel: 0; STAT3 act-1: 144*; PERK inhibitor: 1; STAT1 blocker: 2; STAT3 act-2: 116; NFkB act STAT3ct: 97; STAT1 act STAT3c: 98

What do the screens show for `COc1ccc(OC)c2c1sc(=NC(=O)c1ccco1)n2C`?
STAT3 inh: -76; Platelet DG rel: -6; STAT3 act-1: 166*; PERK inhibitor: -1; STAT1 blocker: -6; STAT3 act-2: 139*; NFkB act STAT3ct: 105; STAT1 act STAT3c: 105

How did Cc1ccc(C)c(C(=O)O/N=C(\N)c2ccc(Br)cc2)c1 do in these assays?
STAT3 inh: -61; Platelet DG rel: 7; STAT3 act-1: 155*; PERK inhibitor: 0; STAT1 blocker: 8; STAT3 act-2: 150*; NFkB act STAT3ct: 108; STAT1 act STAT3c: 102

What do the screens show for `COC(=O)/C(=C/Nc1cccc2ccccc12)[N+](=O)[O-]`?
STAT3 inh: -77; Platelet DG rel: -1; STAT3 act-1: 173*; PERK inhibitor: 0; STAT1 blocker: 11; STAT3 act-2: 135*; NFkB act STAT3ct: 108; STAT1 act STAT3c: 99

What do the screens show for `Cc1cccc(NS(=O)(=O)c2ccc(C)c(C(=O)OCC(=O)Nc3cc(C)on3)c2)c1`?
STAT3 inh: -43; Platelet DG rel: 8; STAT3 act-1: 140*; PERK inhibitor: -2; STAT1 blocker: 8; STAT3 act-2: 140*; NFkB act STAT3ct: 106; STAT1 act STAT3c: 101

How did Cc1cccc(NS(=O)(=O)c2cc(C(=O)OCC(=O)Nc3cc(C)on3)ccc2C)c1 do in these assays?
STAT3 inh: -47; Platelet DG rel: 3; STAT3 act-1: 147*; PERK inhibitor: 0; STAT1 blocker: -2; STAT3 act-2: 132; NFkB act STAT3ct: 91; STAT1 act STAT3c: 99

Results for CC(=O)n1cc(Nc2ccc([N+](=O)[O-])cc2)c2ccccc21 ?
STAT3 inh: -51; Platelet DG rel: -1; STAT3 act-1: 141*; PERK inhibitor: 0; STAT1 blocker: 0; STAT3 act-2: 137*; NFkB act STAT3ct: 95; STAT1 act STAT3c: 100

High-throughput results as filed in PubChem.
